The text below walks through data of ChEMBL document CHEMBL2384977, “Synthesis and biological evaluation of novel styryl benzimidazole derivatives as probes for imaging of neurofibrillary tangles in Alzheimer's disease” (Bioorg Med Chem, 2013).

The species named for one experiment is Homo sapiens. Kind of experiment: Selectivity ratio of Kd(app) for amyloid beta (1 to 42) (unknown origin) aggregates to Kd(app) for recombinant human tau (441 amino acid residues) aggregates. The gist of the method: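 Human 441-aa tau, expressed in E. coli, was aggregated at 1 mg/mL (MES pH 6.8, 0.1 mg/mL heparin, 37 °C, 3 days, shaking). Aβ1–42 was aggregated at 0.25 mg/mL (PBS pH 7.4, 37 °C, 42 h). Aggregates were incubated 30 min at room temperature with ligand, and fluorescence read at ex 440 nm, em 510 nm (tau) or 480 nm (Aβ). Apparent Kd came from saturation curves over six independent experiments, and the ratio is Kd(Aβ)/Kd(tau).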

The target of experiment [1] is Amyloid-beta precursor protein (Homo sapiens, UniProt P05067). The experiment can be described thus: Binding affinity to amyloid beta (1 to 42) (unknown origin) aggregates assessed as apparent dissociation constant after 30 mins by fluorescence spectroscopic analysis. The following applies: read-out: Kd(app). The gist of the method: (§1)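 Tau: human 441-aa tau expressed in E. coli, aggregated at 1 mg/mL in MES buffer pH 6.8 with 0.1 mg/mL heparin, 37 °C for 3 days with shaking. Abeta1-42 aggregated at 0.25 mg/mL in PBS pH 7.4, 37 °C for 42 h with shaking. Aggregates at final 10 µg/mL were incubated with ligand (final 0.02–10 µM) for 30 min at room temperature. Apparent Kd was taken from fluorescence saturation curves at ex 440 nm, em 510 nm (tau) or em 480 nm (Abeta). Mean ± SEM of six independent experiments.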
Amyloid-beta precursor protein, sequence (P05067 whole entry): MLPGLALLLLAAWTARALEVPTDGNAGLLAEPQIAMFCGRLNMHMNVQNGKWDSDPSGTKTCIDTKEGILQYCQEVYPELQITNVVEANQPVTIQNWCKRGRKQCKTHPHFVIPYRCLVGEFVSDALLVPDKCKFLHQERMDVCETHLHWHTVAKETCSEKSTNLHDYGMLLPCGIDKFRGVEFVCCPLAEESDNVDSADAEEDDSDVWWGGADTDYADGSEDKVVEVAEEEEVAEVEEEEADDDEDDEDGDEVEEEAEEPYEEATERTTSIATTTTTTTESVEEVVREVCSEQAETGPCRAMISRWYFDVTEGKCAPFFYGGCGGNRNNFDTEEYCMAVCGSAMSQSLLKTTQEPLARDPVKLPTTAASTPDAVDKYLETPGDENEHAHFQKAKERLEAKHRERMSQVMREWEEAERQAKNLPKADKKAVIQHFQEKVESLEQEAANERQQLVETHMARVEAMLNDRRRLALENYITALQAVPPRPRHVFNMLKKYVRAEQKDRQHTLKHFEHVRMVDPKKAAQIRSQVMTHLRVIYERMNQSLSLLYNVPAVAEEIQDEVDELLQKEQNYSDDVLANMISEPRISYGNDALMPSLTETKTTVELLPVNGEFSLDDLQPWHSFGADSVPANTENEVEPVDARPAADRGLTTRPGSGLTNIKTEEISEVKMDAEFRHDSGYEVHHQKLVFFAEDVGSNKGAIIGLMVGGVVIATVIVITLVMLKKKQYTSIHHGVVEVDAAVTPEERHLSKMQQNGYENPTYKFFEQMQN

Experiment [2] deals with Microtubule-associated protein tau (Homo sapiens, UniProt P10636). Kind of experiment: Binding affinity to recombinant human tau (441 amino acid residues) aggregates expressed in Escherichia coli assessed as apparent dissociation constant after 30 mins by fluorescence spectroscopic analysis. The note with it: read-out: Kd(app). The gist of the method:
as §1

Microtubule-associated protein tau, sequence (P10636 whole entry): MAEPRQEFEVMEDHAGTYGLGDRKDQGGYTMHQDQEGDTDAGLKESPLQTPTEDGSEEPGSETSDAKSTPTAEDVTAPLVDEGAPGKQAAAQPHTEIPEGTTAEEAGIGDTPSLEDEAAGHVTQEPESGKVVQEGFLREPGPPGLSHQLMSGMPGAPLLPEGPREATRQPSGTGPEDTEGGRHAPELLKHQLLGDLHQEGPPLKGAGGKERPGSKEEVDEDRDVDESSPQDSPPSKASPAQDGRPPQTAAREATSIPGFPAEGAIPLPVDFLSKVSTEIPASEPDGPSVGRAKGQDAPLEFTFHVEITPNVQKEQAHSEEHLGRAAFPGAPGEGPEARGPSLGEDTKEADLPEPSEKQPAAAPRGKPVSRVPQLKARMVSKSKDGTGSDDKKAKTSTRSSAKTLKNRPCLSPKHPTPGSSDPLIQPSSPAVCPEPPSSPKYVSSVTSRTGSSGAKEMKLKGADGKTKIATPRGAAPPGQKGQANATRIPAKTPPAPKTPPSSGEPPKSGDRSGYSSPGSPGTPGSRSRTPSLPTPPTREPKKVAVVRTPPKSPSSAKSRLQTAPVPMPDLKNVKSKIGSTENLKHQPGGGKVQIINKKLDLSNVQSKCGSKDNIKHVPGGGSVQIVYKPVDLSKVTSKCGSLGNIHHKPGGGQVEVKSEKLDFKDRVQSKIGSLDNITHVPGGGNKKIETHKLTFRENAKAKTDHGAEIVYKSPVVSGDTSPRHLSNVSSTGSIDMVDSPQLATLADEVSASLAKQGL

As to `Nc1ccc(/C=C/c2nc3ccc(I)cc3[nH]2)cc1`, the Selectivity ratio in the experiment listed under Homo sapiens was 0.38. Moreover, the values for the Kd in experiment [1] and in experiment [2] were 0.9 µM and 2.36 µM, respectively.
